One series has as its system Cynomolgus monkey. The experiment in a line: (§1) Oral bioavailability in cynomolgus monkey at 10 mg/kg. In kind it is ADME, organism-based, Macaca fascicularis. The settings on record: in vivo. The method in brief:
(§2)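 Plasma PK after 1 mg/kg i.v. and 10 mg/kg p.o.; %F from both routes. Rat: male Sprague-Dawley, oral 0.5% methylcellulose suspension, i.v. 20% NMP/20% ethanol/60% PEG 200, n = 3. Dog oral: Tween 80 2.5 μL/mL + 0.5% MC suspension. Monkey oral: same Tween/MC suspension; i.v. 10% NMP/10% ethanol/10% PEG/70% PEG200-water premix.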

Series [1] can be described thus: Oral bioavailability in Beagle dog at 10 mg/kg. The series is classed as ADME, organism-based, Canis lupus familiaris. The settings on record: Beagle, in vivo. In a few lines: as §2
A short description of series [2]: Ratio of drug uptake in brain to plasma of Dunkin-Hartley guinea pig LPS-induced hyperalgesia pain model at 10 mg/kg, po administered 2 hrs prior to LPS challenge measured 7 hrs post dose. As to conditions: brain and plasma, read-out: BPR. In kind it is ADME, organism-based, Cavia porcellus. In a few lines: (§3)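 Guinea pigs dosed orally at 10, 30 or 100 mg/kg 2 h before intraplantar LPS in the right hind paw; thermal hyperalgesia scored. Plasma (ng/mL) and brain (ng/g) levels taken 7 h post dose; brain/plasma ratio computed. Means of 6–9 animals per group, single experiment.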

A short description of series [3]: (§4) AUC (0 to 24 hrs) in Beagle dog at 10 mg/kg, po. The series is classed as ADME, organism-based, Canis lupus familiaris. Also on record: dose 10 mg/kg, time < 24 hr, route oral. The settings on record: Beagle, in vivo. The method in brief:
(§5)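 Single oral dose of 10 mg/kg. Cmax and AUC0-24 taken from the oral arm. Rat: male Sprague-Dawley, dosed in 0.5% methylcellulose suspension, mean ± SD (n = 3). Guinea pig: 20% NMP + 0.5% MC suspension, mean ± SD (n = 3). Dog and cynomolgus monkey: 2.5 μL/mL Tween 80 + 0.5 (w/v) MC suspension.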

Series [4] can be described thus: Clearance in Beagle dog at 1 mg/kg, iv. The settings on record: in vivo. The series is classed as ADME, organism-based, Canis lupus familiaris. The method in brief:
(§6)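 Intravenous dose of 1 mg/kg; clearance and Vz derived from the i.v. arm. Rat (male Sprague-Dawley) vehicle 20% NMP + 20% ethanol + 60% PEG 200, mean ± SD (n = 3). Dog vehicle 20% NMP + 20% EtOH + 10% PG + 50% PEG 200:water (3:2). Monkey vehicle 10% NMP + 10% ethanol + 10% PEG + 70% PEG200:water (3:2).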

Series [5] can be described thus: Protein binding in cynomolgus monkey plasma at 10 uM after 5 hrs by equilibrium dialysis based LC-MS/MS analysis. As to conditions: read-out: PPB (converted). The series is classed as ADME, cell-free, Macaca fascicularis. The method in brief:
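Equilibrium dialysis at 10 μM compound; result expressed as percent bound.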
Background: In equilibrium dialysis only unbound substance equilibrates across the membrane.

Series [6] is described as follows: Ratio of drug uptake in brain to plasma of Beagle dog at 10 mg/kg, po. In kind it is ADME, organism-based, Canis lupus familiaris. The settings on record: read-out: BPR.
Series [7] addresses T1, Nuclear receptor subfamily 1 group I member 2 (Homo sapiens, UniProt O75469).
T1 sequence (O75469 whole entry): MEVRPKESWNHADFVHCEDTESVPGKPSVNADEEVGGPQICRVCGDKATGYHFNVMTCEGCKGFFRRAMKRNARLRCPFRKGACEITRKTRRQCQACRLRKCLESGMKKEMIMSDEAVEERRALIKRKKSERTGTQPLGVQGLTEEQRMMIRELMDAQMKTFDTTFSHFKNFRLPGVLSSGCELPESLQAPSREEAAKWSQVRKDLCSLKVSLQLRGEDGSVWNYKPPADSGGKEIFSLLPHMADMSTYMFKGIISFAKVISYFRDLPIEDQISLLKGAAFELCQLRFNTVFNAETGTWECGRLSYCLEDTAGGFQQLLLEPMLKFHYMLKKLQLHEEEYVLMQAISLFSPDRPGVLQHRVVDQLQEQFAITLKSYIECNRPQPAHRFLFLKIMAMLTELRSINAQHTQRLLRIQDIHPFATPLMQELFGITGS
The experiment in a line: Activation of human PXR. The series is classed as ADME.

Series [8] has as its system Canis familiaris. Put plainly: Toxicity in Beagle dog assessed as emesis at 10 mg/kg, po. In kind it is organism-based, Canis lupus familiaris. The settings on record: in vivo.
In series [9] the test system is Cavia porcellus. Put plainly: Analgesic activity in Dunkin-Hartley guinea pig hyperalgesia pain model assessed as inhibition of LPS-induced hyperalgesia administered orally 2 hrs prior to LPS challenge measured after 4.5 hrs. The series is classed as functional. The settings on record: po. In a few lines: (§7)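 Guinea pigs received compound orally, once daily, at 10, 30 or 100 mg/kg, 2 h before LPS was injected into the plantar surface of the right paw. Saline-injected animals served as the comparison for thermal hyperalgesia. Plasma and brain drug levels taken 7 h after dosing, mean of n = 6–9 per group, from a single experiment.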

Series [10] deals with Cavia porcellus. The experiment in a line: Analgesic activity in Dunkin-Hartley guinea pig hyperalgesia pain model assessed as inhibition of LPS-induced hyperalgesia at 30 mg/kg, po administered 2 hrs prior to LPS challenge measured after 4.5 hrs relative to control. The series is classed as functional. In a few lines:
as §7

For series [11], the system named is Cavia porcellus. Put plainly: Analgesic activity in Dunkin-Hartley guinea pig hyperalgesia pain model assessed as inhibition of LPS-induced hyperalgesia at 100 mg/kg, po administered 2 hrs prior to LPS challenge measured after 4.5 hrs relative to control. In kind it is functional. In a few lines:
as §7

The nature of series [12]: Plasma concentration in Dunkin-Hartley guinea pig LPS-induced hyperalgesia pain model at 30 mg/kg, po administered 2 hrs prior to LPS challenge measured 7 hrs post dose. The series is classed as ADME, organism-based, Cavia porcellus. The method in brief:
as §3

Series [13] in a line: Plasma concentration in Dunkin-Hartley guinea pig LPS-induced hyperalgesia pain model at 100 mg/kg, po administered 2 hrs prior to LPS challenge measured 7 hrs post dose. The series is classed as ADME, organism-based, Cavia porcellus. The method in brief:
as §3

Series [14] can be described thus: Drug uptake in brain of Dunkin-Hartley guinea pig LPS-induced hyperalgesia pain model at 10 mg/kg, po administered 2 hrs prior to LPS challenge measured 7 hrs post dose. The series is classed as ADME, organism-based, Cavia porcellus. The settings on record: read-out: Drug uptake. The method in brief:
as §7

Series [15] is described as follows: Drug uptake in brain of Dunkin-Hartley guinea pig LPS-induced hyperalgesia pain model at 100 mg/kg, po administered 2 hrs prior to LPS challenge measured 7 hrs post dose. The series is classed as ADME, organism-based, Cavia porcellus. The settings on record: read-out: Drug uptake. The method in brief: as §7
The nature of series [16]: Ratio of drug uptake in brain to plasma of Dunkin-Hartley guinea pig LPS-induced hyperalgesia pain model at 100 mg/kg, po administered 2 hrs prior to LPS challenge measured 7 hrs post dose. The series is classed as ADME, organism-based, Cavia porcellus. As to conditions: read-out: BPR. The method in brief:
as §3

The test system of series [17] is Cavia porcellus. Put plainly: Analgesic activity in Dunkin-Hartley guinea pig MIA-induced osteoarthritic pain model assessed as reversal of incapacitance at 100 mg/kg, po administered on day 3 measured 6 to 7 hrs post dose relative to control. In kind it is functional. In a few lines:
(§8)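 Day 0: monoiodoacetate injected into the right shoulder joint of guinea pigs; saline-injected animals as comparison. Day 3: compound given orally at 100, 250 or 500 mg/kg, and weight-bearing incapacitance on the injected forelimb measured. Plasma sampled at the PD time point, n = 6–8 per group, single experiment.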

Series [18] concerns Cavia porcellus. Put plainly: Analgesic activity in Dunkin-Hartley guinea pig MIA-induced osteoarthritic pain model assessed as reversal of incapacitance at 250 mg/kg, po administered on day 3 measured 6 to 7 hrs post dose relative to control. The series is classed as functional. In a few lines:
as §8

Series [19] in a line: Plasma concentration in Dunkin-Hartley guinea pig MIA-induced osteoarthritic pain model at 250 mg/kg, po measured 2 hrs post dose. In kind it is ADME, organism-based, Cavia porcellus. The method in brief: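 Intra-articular MIA into the right shoulder joint on day 0; oral dosing at 100, 250 or 500 mg/kg on day 3, incapacitance (forelimb weight bearing) measured. Plasma concentration sampled 2 h post dose. Means of 6–8 animals per group, single experiment.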

Series [20] is described as follows: Ratio of plasma concentration in Dunkin-Hartley guinea pig MIA-induced osteoarthritic pain model to IC50 for mPGES1 in human whole blood. In kind it is ADME. As to conditions: in vivo.
Series [21] in a line: as §1. The settings on record: in vivo. The series is classed as ADME, organism-based, Macaca fascicularis. The method in brief: as §2
Series [22] in a line: AUC (0 to 24 hrs) in cynomolgus monkey at 10 mg/kg, po. The series is classed as ADME, organism-based, Macaca fascicularis. Also on record: time < 24 hr, dose 10 mg/kg, route oral. As to conditions: in vivo. The method in brief: as §5
Series [23] deals with Canis familiaris. The series is described as §4. As to conditions: in vivo, 24 h. The series is classed as ADME, organism-based, Canis lupus familiaris. Also on record: dose 10 mg/kg, time < 24 hr, route oral. In a few lines:
as §5

Series [24] is described as follows: Clearance in cynomolgus monkey at 1 mg/kg, iv. In kind it is ADME, organism-based, Macaca fascicularis. The settings on record: in vivo. The method in brief:
as §6

The compound `CC1(C)Cc2c(c(C(=O)Nc3ccc(F)c(C(F)(F)F)c3)cc3nc(Nc4c(F)cccc4Cl)[nH]c23)O1` showed a F with Cynomolgus monkey of 44%. In addition, the bioavailability in [1] was determined as 15%. Moreover, the Kp at 7 h in series [2] was 1.02; in series [16], 1.06. For the same compound, the AUC(0-t) at 24 h in [3] stood at 8240 ng·h/mL. This compound also yielded a clearance in series [4] of 1.61 mL/min/kg. For the same compound, the fraction unbound at 5 h, 10 µM in series [5] was 0.0052. In [6], the Kp is 0.72. In addition, the response in series [7] was half-maximal at 2460 nM (EC50). The results for the Activity entry with Canis familiaris [8], in the series with Cavia porcellus [17] and in the series on Cavia porcellus [18] were “Non-Toxic”, 48% and 73%, respectively. Further, the ED50 in the series on Cavia porcellus [9] worked out at 39.6 mg/kg. Moreover, the inhibition in vivo at 30 mg/kg with Cavia porcellus [10] was 44%. Further, in the series with Cavia porcellus [11], the inhibition in vivo at 100 mg/kg turned out to be 66%. Besides, the concentration at 7 h in series [12] came out at 145 ng/mL; in [13] it was 1080 nM; in series [14], 96 ng/g; in series [15] it was 1150 nM. Further, in series [19], the concentration at 2 h worked out at 1510 ng/mL. Besides, the Ratio in [20] is 17.

Consider `CC1(C)Cc2c(c(C(=O)Nc3ccc(C(F)(F)F)cn3)cc3nc(Nc4c(Cl)cccc4Cl)[nH]c23)O1`, for which, in series [21], the bioavailability came to 21%. For the same compound, the AUC(0-t) at 24 h in series [22] is 3670 ng·h/mL. In the series with Canis familiaris [23], the exposure (AUC) turned out to be 4432 ng·h/mL. For the same compound, in series [24], the clearance is 8.5 mL/min/kg. In addition, the fraction unbound at 5 h, 10 µM in [5] is 0.005. Besides, in series [6], the Kp amounted to 0.32.

`Cc1cccc(Cl)c1Nc1nc2cc(C(=O)Nc3cc(C(F)(F)F)ccc3F)c3c(c2[nH]1)CC(C)(C)O3`: the bioavailability in series [21] was determined as 11%; in series [1], 40%. The values for the AUC(0-t) at 24 h in series [22] and in series [3] were 7510 ng·h/mL and 12900 ng·h/mL, respectively. Also, the clearance in series [24] was determined as 1.6 mL/min/kg; in series [4], 3.5 mL/min/kg.

As a reminder, the bioavailability is the share of a dose that reaches the circulation, judged against a reference dose that is usually intravenous. The AUC(0-t) is exposure summed from dosing to a finite time, without extrapolation to infinity. As a reminder, the clearance is the volume of plasma or blood freed of the substance per unit of time. As a reminder, the EC50 is the midpoint of the concentration-response curve. By ED50 is commonly meant the midpoint of the dose-response relation. The inhibition in vivo is the percentage by which the read-out fell short of the control. In general, AUC refers to the area under the concentration-time curve, a measure of exposure.

Values taken from ChEMBL document CHEMBL4219124, “Alleviating CYP and hERG liabilities by structure optimization of dihydrofuran-fused tricyclic benzo[d]imidazole series - Potent, selective and orally efficacious microsomal prostaglandin E synthase-1 (mPGES-1) inhibitors: Part-2” (Bioorg Med Chem Lett, 2018).
